Results as given in ChEMBL document CHEMBL5506026, “New Improved cGMP Analogues to Target Rod Photoreceptor Degeneration” (J Med Chem, 2024).
Calls of active or inactive are those of the source. The rule behind the calls is not given here.

Key:
[1] = system: Primary photoreceptor cell; assay: Neuroprotective activity in rd1 mouse Primary photoreceptor cells harboring loss of function mutation in Pde6b gene assessed as reduction in cell death at 50 uM administered at day 10 of differentiation and measured after 24 hrs by TUNEL assay; type: functional, cell-based
Outline: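 Neurosphere-derived retinal stem cells from rd1 mouse eyes differentiated in vitro into photoreceptors. 50 µM compound or vehicle added on day 10; TUNEL on day 11 (24 h exposure), scored as TUNEL+/DAPI+ nuclei by fluorescence microscopy. ≥3 biological replicates, mean ± SD.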

[2] = system: 661W-A11; assay: Neuroprotective activity against zaprinast induced mouse 661W-A11 cells assessed as reduction in cell death at 50 uM preincubated for 2 hrs followed by zaprinast addition at 200 uM and measured after 48 hrs by TUNEL assay; type: functional, cell-based; settings: time 50.0 hrs
Outline: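 661W-A11 cells seeded 20,000/well; 2 h pretreatment with 50 µM compound, then 200 µM zaprinast 48 h. Fixed in 2% paraformaldehyde, permeabilized in citrate/0.1% Triton X-100 on ice, TUNEL (TMR red) 30 min at 37 °C, DAPI counterstain, fluorescence microscopy. Death = TUNEL+ cells/DAPI+ cells. ≥3 biological replicates, mean ± SD.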

[3] = Neuroprotective activity against zaprinast induced mouse 661W-A11 cells assessed as increase in cell viability at 1 to 1000 uM preincubated for 2 hrs followed by zaprinast addition at 200 uM and measured after 48 hrs by MTT assay relative to control; type: functional; settings: dose 1-1000 µM, time 50 hrs
Outline: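 661W-A11 rod-like cells (DMEM 1 mg/mL glucose, 10% FBS, 37 °C, 5% CO2) seeded 6000/well; next day pretreated 2 h with 1 µM–1 mM compound, then 200 µM zaprinast 48 h with compound present. MTT 1 mg/mL, 90 min at 37 °C, formazan in isopropanol, OD 570 nm. EC50 from dose–response curve; ≥3 biological replicates, mean ± SEM.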

[4] = system: 661W-A11; assay: Neuroprotective activity against zaprinast induced mouse 661W-A11 cells assessed as increase in cell viability at 50 uM preincubated for 2 hrs followed by zaprinast addition at 200 uM and measured after 48 hrs by MTT assay; type: functional, cell-based; settings: time 50.0 hrs
Outline: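 661W-A11 cells seeded 6000/well; 24 h later pretreated 2 h with 50 µM compound, then 200 µM zaprinast 48 h with compound present. MTT 1 mg/mL for 90 min at 37 °C, formazan in isopropanol, OD 570 nm. Viability normalized to matched vehicle (H2O or DMSO) set at 100%. ≥3 biological replicates, mean ± SD.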

[5] = Cytotoxicity against mouse 661W-A11 cells assessed as reduction in cell viability at 1 to 1000 uM incubated for 48 hrs by MTT assay; type: toxicity, cell-based; settings: 661w-a11, 48 h, dose 1-1000 µM
Outline: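 661W-A11 rod-like mouse photoreceptor line (1 mg/mL glucose DMEM, 10% FBS, 37 °C, 5% CO2), seeded 6000 cells/well; next day exposed to scaling concentrations (1 μM to 1 mM) for 48 h in H2O or DMSO vehicle, matched vehicle controls. MTT 1 mg/mL, 90 min at 37 °C; formazan dissolved in isopropanol, OD 570 nm; untreated cells set as 100% viability; at least three biological replicates.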

Structure (SMILES)	Activity [1]	Activity [2]	Activity [3]	Activity [4]	Activity [5]
CCN(CC)CC.O=c1c2nc(Br)n([C@@H]3O[C@@H]4CO[P@](O)(=S)O[C@H]4[C@H]3O)c2nc2[nH]c(-c3ccccc3)cn12	Active	Active	<=70%	Active	
O=c1c2nc(Br)n([C@@H]3O[C@@H]4COP(=O)(O)O[C@H]4[C@H]3O)c2nc2[nH]c(-c3ccccc3)cn12		inactive		inactive	
O=c1c2nc(Br)n([C@@H]3O[C@@H]4CO[P@@]([O-])(=S)O[C@H]4[C@H]3O)c2nc2[nH]c(-c3ccccc3)cn12.[Na+]	Active	Active	<=70%	Active	
CCN(CC)CC.O=c1c2nc(Br)n([C@@H]3O[C@@H]4COP(=S)(S)O[C@H]4[C@H]3O)c2nc2[nH]c(-c3ccccc3)cn12 (some centres undefined)	Active	Active		Active	Non-Toxic
